According to PMC10676332 (Drugs in R&D, 2023):
Where two headings read alike, the source gives them in different places.

Tests used:
[1] = assay type: in vivo, human; conditions: 160 mg single oral dose
Summary of the method: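 Healthy adults randomized 1:1 to fasted-fed or fed-fasted sequence, 14-day washout; ≥10-h overnight fast pre-dose, no drinking 1 h before to 2 h after, fasting 4 h post-dose. Plasma sampled pre-dose to 168 h, spun 1700g, 2–8 °C, 10 min, kept −70 °C; validated LC-MS/MS; non-compartmental parameters. Ln-transformed Cmax/AUC in linear mixed model; fed/fasted GMR with 90% CI, limits 0.80–1.25.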

Safety assessment = assay type: in vivo, human
Summary of the method: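 Randomized crossover in healthy adults (fasted-fed or fed-fasted, 14-day washout). A TEAE counted any AE absent before dosing, or pre-existing and worsening in intensity or frequency after dosing. AEs graded; serious AEs and discontinuations recorded. Analysis set: every subject receiving at least one dose.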

[2] = Metabolism in human liver microsomes; assay type: in vitro ADME
In vitro solubility = assay type: physicochemical
Caco-2 = Caco-2 permeability assay; assay type: in vitro ADME; conditions: Caco-2, concentrations 2.00 to 50.0 µM
ALK = conditions: preclinical data; cited from earlier work
[3] = target: wild-type and mutant ROS1; conditions: preclinical data; cited from earlier work
HCC78 cells = conditions: cited from earlier work
[4] = test system: BaF3 cells expressing ROS1 fusion wild-type and resistance mutants; conditions: cited from earlier work
[5] = test system: ROS1 wild-type and G2032R mutant xenograft models; conditions: cited from earlier work
ALK-positive NSCLC = conditions: cited from earlier work; for Objective response rate (ORR): phase I; for IRC-assessed ORR: phase II
[6] = single 160 mg dose, fasted, cited from earlier work
[7] = cited from earlier work
[8] = oral administration with food vs fasted; cited from earlier work
[9] = 160 mg single dose, fed (high-fat meal)
[10] = oral 20–210 mg/day, ALK-positive NSCLC patients

Cc1cc(Nc2ncc(Cl)c(Nc3ccccc3S(=O)(=O)C(C)C)n2)c2c(c1C1CCN(C)CC1)C[C@@H](C)O2 [SAF-189s]
Effect of high-fat meal on the PK profile ([1]; fed vs fasted): minimal effect | Geometric mean ratio: fed/fasted, AUC0-t ([1]; n = 23): 105.1% | Geometric mean ratio: fed/fasted, AUC0-∞ ([1]; n = 23): 105.5% | Geometric mean ratio: fed/fasted, Cmax ([1]; n = 23): 109.1% | Incidence of TEAEs (Safety assessment; 160 mg single dose, fasted): 54.2% | Incidence of gastrointestinal disorders (Safety assessment; 160 mg single dose, fasted): 41.7% | Incidence of headache (Safety assessment; 160 mg single dose, fasted): 12.5% | Serious AEs (Safety assessment; 160 mg single dose, fasted and fed): no serious AEs were reported | Incidence of TEAEs (Safety assessment; [9]): 29.2% | Incidence of gastrointestinal disorders (Safety assessment; [9]): 4.2% | Incidence of headache (Safety assessment; [9]): 0.0% | Discontinuation of the study due to an AE (Safety assessment; 160 mg single dose, Grade 1 vomiting): Only one volunteer | Tolerability (Safety assessment; single doses of 160 mg, healthy volunteers): generally well tolerated | Main metabolizing enzyme [2]: mainly metabolized by cytochrome P450 3A4 (CYP3A4) | Solubility (In vitro solubility; 0.1 mol/L hydrochloric acid, in vitro): slightly soluble | Solubility (In vitro solubility; pH 6.8, in vitro): poor solubility | Drug efflux (Caco-2): evidence of drug efflux | Permeability (Caco-2): low permeability | IC50 against ALK kinase activity (ALK): sub-nanomolar to nanomolar | IC50 against wild-type and mutant ROS1 kinase activity [3]: sub-nanomolar to nanomolar | Inhibition of cell proliferation (HCC78 cells): potent inhibition | Inhibition of cell proliferation [4]: potent inhibition | Growth of xenograft models [5]: inhibited growth | Anti-tumor efficacy (ALK-positive NSCLC; [10]): promising anti-tumor efficacy | Intracranial activity (ALK-positive NSCLC; [10]): had intracranial activity | Tolerability (ALK-positive NSCLC; oral 20–210 mg/day, fasted state, ALK-positive NSCLC patients): well tolerated | Objective response rate (ORR) (ALK-positive NSCLC; ALK inhibitor-naive subgroup (8/11)): 72.7% | Objective response rate (ORR) (ALK-positive NSCLC; all patients (28/45), oral 20–210 mg/day, fasted): 62.2% | Objective response rate (ORR) (ALK-positive NSCLC; brain metastases subgroup (17/27)): 63.0% | IRC-assessed ORR (ALK-positive NSCLC; ALK inhibitor-naive patients (95/104)): 91.3% | IRC-assessed ORR (ALK-positive NSCLC; all patients (116/150)): 77.3% | IRC-assessed ORR (ALK-positive NSCLC; brain metastases subgroup (50/71)): 70.4% | IRC-assessed ORR (ALK-positive NSCLC; crizotinib-pretreated group (17/26)): 65.4% | Tolerability of single doses (ALK-positive NSCLC; single doses of 160 mg, most AEs Grade 1 or 2): generally well tolerated | AUC0-∞, geometric mean (CV%) ([6]; nine patients): 1970 (30.0) ng·h/mL | Cmax, geometric mean (CV%) ([6]; nine patients): 41.9 (27.0) ng/mL | t½, geometric mean (CV%) ([6]; nine patients): 39.3 (25.6) h | Median tmax ([6]; patients): 3.0 h | BCS class ([7]; low solubility and low gastrointestinal permeability): class IV

CCc1cc2c(cc1N1CCC(N3CCOCC3)CC1)C(C)(C)c1[nH]c3cc(C#N)ccc3c1C2=O [alectinib]
BCS class ([7]; approved ALK and ROS1 TKIs): BCS class IV

COc1cc(N2CCC(N3CCN(C)CC3)CC2)ccc1Nc1ncc(Cl)c(Nc2ccccc2P(C)(C)=O)n1 [brigatinib]
BCS class ([7]; approved ALK and ROS1 TKIs): BCS class I

Cc1cc(Nc2ncc(Cl)c(Nc3ccccc3S(=O)(=O)C(C)C)n2)c(OC(C)C)cc1C1CCNCC1 [ceritinib]
BCS class ([7]; approved ALK and ROS1 TKIs): BCS class IV | Effect of food on drug exposure / PK [8]: improved exposure | Effect of food on safety [8]: improved exposure and safety with food

C[C@@H](Oc1cc(-c2cnn(C3CCNCC3)c2)cnc1N)c1c(Cl)ccc(F)c1Cl [crizotinib]
BCS class ([7]; approved ALK and ROS1 TKIs): BCS class IV

CN1CCN(c2ccc(C(=O)Nc3n[nH]c4ccc(Cc5cc(F)cc(F)c5)cc34)c(NC3CCOCC3)c2)CC1 [entrectinib]
BCS class ([7]; approved ALK and ROS1 TKIs): BCS class II

C[C@H]1Oc2cc(cnc2N)-c2c(nn(C)c2C#N)CN(C)C(=O)c2ccc(F)cc21 [lorlatinib]
BCS class ([7]; approved ALK and ROS1 TKIs): BCS class IV
